ChEMBL document CHEMBL4828710, “Lead optimization to improve the antiviral potency of 2-aminobenzamide derivatives targeting HIV-1 Vif-A3G axis” (Eur J Med Chem, 2021)
Activity calls are given as the source filed them. The calls are words filed in the database; no cut-off is given here.

Legend:
[1] = system: Human immunodeficiency virus 1; assay: Antiviral activity against HIV13B infected in human H9 cells assessed as p24 level incubated for 7 days by ELISA; type: functional, organism-based; conditions: Human immunodeficiency virus 1, 3B, H9, 168 h
In short: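 H9 cells were infected with HIV-1 IIIB at MOI 0.03 for 2 h, washed three times and resuspended in RPMI-1640. Infected cells (4 × 10⁴/well) were cultured with serially diluted compound at 37 °C in 5% CO₂ for 7 days. Supernatant p24 was measured by in-house ELISA, and EC50 was calculated.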

[2] = system: H9; assay: Cytotoxicity against human H9 cells assessed as cell viability incubated for 7 days by MTT colorimetric assay; type: functional; conditions: H9, 168 h, time 7 day
In short: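 H9 cells (2 × 10⁵/well) were incubated with varying compound concentrations in RPMI-1640 with 10% FBS at 37 °C in 5% CO₂ for seven days. Viability was read by MTT colorimetric assay, and CC50 was calculated.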

[3] = Therapeutic index, ratio of CC50 for cytotoxicity against human H9 cells to EC50 for antiviral activity against HIV13B; type: toxicity, cell-based; conditions: read-out: TI
In short: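 TI = CC50/EC50. For EC50, H9 cells were infected with HIV-1 IIIB at MOI 0.03 for 2 h, washed three times, plated at 4 × 10⁴ cells/well with serial compound dilutions, and kept 7 days at 37 °C, 5% CO₂; supernatant p24 was read by in-house ELISA. For CC50, uninfected H9 cells at 2 × 10⁵/well in RPMI-1640 with 10% FBS were kept 7 days, then read by MTT.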

[4] = system: Human immunodeficiency virus 1; assay: Antiviral activity against NNRTI resistant HIV1 A17 infected in human TZM-bl cells assessed as inhibition of replication for 48 hrs by microplate reader method; type: functional, organism-based; conditions: Human immunodeficiency virus 1, A17, TZM-bl
[5] = system: Human immunodeficiency virus 1; assay: Antiviral activity against NRTI resistant HIV1-4755-5 infected in human TZM-bl cells assessed as inhibition of replication for 48 hrs by microplate reader method; type: functional, organism-based; conditions: Human immunodeficiency virus 1, 4755-5, TZM-bl
[6] = system: Human immunodeficiency virus; assay: Antiviral activity against FI resistant HIV PNL4-3-3gp41(364)V38A N42T infected in human TZM-bl cells assessed as inhibition of replication for 48 hrs by microplate reader method; type: functional, organism-based
[7] = system: H9; assay: Reduction in HIV1 Vif expression in HIV1 infected human H9 cells assessed as for 48 hrs by western blotting analysis; type: functional, cell-based; conditions: Human immunodeficiency virus 1, dose 2-50 µM
In short: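 Cells were exposed to the compound at […] at 37 °C for 48 h, then washed with ice-cold PBS and lysed in RIPA buffer. A3G-HA and Vif were resolved by SDS-PAGE and transferred to PVDF. Blots were probed overnight at 4 °C with primary antibodies, then 2 h at room temperature with HRP secondary antibodies. Bands were visualized by chemiluminescence on X-ray film.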

[8] = target: Virion infectivity factor (Human immunodeficiency virus type 1 group M subtype B (isolate NY5)(HIV-1)) (UniProt P12504); assay: Reversal of HIV1 Vif mediated A3G degradation in HIV1 infected human H9 cells for 48 hrs by western blotting analysis; type: cell-based; conditions: Human immunodeficiency virus 1
Virion infectivity factor (Human immunodeficiency virus type 1 group M subtype B (isolate NY5)(HIV-1)), sequence (P12504 whole entry): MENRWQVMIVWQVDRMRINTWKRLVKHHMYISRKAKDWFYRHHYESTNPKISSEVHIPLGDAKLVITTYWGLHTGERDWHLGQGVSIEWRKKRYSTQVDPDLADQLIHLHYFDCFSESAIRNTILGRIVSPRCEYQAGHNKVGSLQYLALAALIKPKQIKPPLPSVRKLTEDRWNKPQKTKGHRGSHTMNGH
In short: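 Cells expressing A3G-HA and Vif were treated with compound at 50, 10 and 2 (three concentrations) at 37 °C for 48 h. They were then washed in ice-cold PBS and lysed in RIPA. A3G-HA and Vif were detected by SDS-PAGE, PVDF transfer, primary antibodies overnight at 4 °C, and HRP secondary for 2 h at room temperature, with chemiluminescence on X-ray film.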

[9] = system: Human immunodeficiency virus 1; assay: Antiviral activity against IN resistant HIV1 pYU2G14OS/Q148H infected in human TZM-bl cells assessed as inhibition of replication for 48 hrs by microplate reader method; type: functional, organism-based; conditions: Human immunodeficiency virus 1, pYU2G14OS/Q148H
[10] = system: Human immunodeficiency virus 1; assay: Antiviral activity against PI resistant HIV-1 L70R/M461/L63P/V82T/184V infected in human TZM-bl cells assessed as inhibition of replication for 48 hrs by microplate reader method; type: functional, organism-based; conditions: Human immunodeficiency virus 1, L70R/M461/L63P/V82T/184V

Row | Structure (SMILES) | EC50 [1] | CC50 [2] | selectivity ratio [3] | also measured
1 | COc1ccc(NC(=O)c2c(N)cccc2S(=O)(=O)c2ccc([N+](=O)[O-])cc2)cc1 | > 100 µM | – | – | –
2 | Nc1ccn([C@@H]2CS[C@H](CO)O2)c(=O)n1 [LAMIVUDINE] | 0.21 µM | > 200 µM | > 976 | –
3 | COc1cc(NC(=O)c2c(N)cccc2S(=O)(=O)c2ccc([N+](=O)[O-])cc2)cc(OC)c1 | > 100 µM | – | – | –
4 | COc1ccccc1NC(=O)c1c(N)cccc1S(=O)(=O)c1ccc([N+](=O)[O-])cc1 | 0.34 µM | > 468 µM | > 1380 | –
5 | COc1ccc(O)cc1NC(=O)c1c(N)cccc1Sc1ccc([N+](=O)[O-])cc1 | 0.47 µM | > 100 µM | > 213 | –
6 | Nc1cccc(S(=O)(=O)c2ccc([N+](=O)[O-])cc2)c1C(=O)Nc1ccc(O)cc1 | 4.59 µM | 32.5 µM | – | –
7 | Cc1cc(C)cc(NC(=O)c2c(N)cccc2S(=O)(=O)c2ccc([N+](=O)[O-])cc2)c1 | 26.4 µM | > 100 µM | > 3.79 | –
8 | COc1ccc(OC)c(NC(=O)c2c(N)cccc2Sc2ccc([N+](=O)[O-])cc2)c1 | 4.05 µM | > 200 µM | > 49.4 | –
9 | COc1ccc(C(=O)O)cc1NC(=O)c1c(N)cccc1S(=O)(=O)c1ccc([N+](=O)[O-])cc1 | > 100 µM | – | – | –
10 | COc1ccc(C(=O)O)cc1NC(=O)c1c(N)cccc1Sc1ccc([N+](=O)[O-])cc1 | 0.42 µM | > 100 µM | > 238 | –
11 | COc1ccc(OCCO)cc1NC(=O)c1c(N)cccc1Sc1ccc([N+](=O)[O-])cc1 | > 100 µM | – | – | –
12 | COc1ccc(O)cc1NC(=O)c1c(N)cccc1S(=O)(=O)c1ccc([N+](=O)[O-])cc1 | 0.07 µM | 259 µM | 3700 | EC50 [4]: 46.4 µM; EC50 [5]: 8.4 µM; EC50 [6]: 3.02 µM; Activity [7]: Active; Activity [8]: Dose-Dependent Effect; EC50 [9]: 3.74 µM; EC50 [10]: 4.39 µM
13 | COc1ccc(F)cc1NC(=O)c1c(N)ncnc1Sc1ccc([N+](=O)[O-])cc1 | 41.1 µM | 26.6 µM | 0.65 | –
14 | COc1ccc(OCCCO)cc1NC(=O)c1c(N)cccc1Sc1ccc([N+](=O)[O-])cc1 | > 100 µM | – | – | –
15 | COc1ccccc1NC(=O)c1c(N)ncnc1Sc1ccc([N+](=O)[O-])cc1 | 9.73 µM | 32.9 µM | 3.38 | –
16 | COc1ccc(O)cc1NC(=O)c1c(N)ncnc1Sc1ccc([N+](=O)[O-])cc1 | 40.6 µM | 35.8 µM | 0.88 | –
17 | COc1ccc(Cl)cc1NC(=O)c1c(N)ncnc1Sc1ccc([N+](=O)[O-])cc1 | 20 µM | 2.22 µM | 0.11 | –
18 | COc1ccc(OC)c(NC(=O)c2c(N)cccc2S(=O)(=O)c2ccc([N+](=O)[O-])cc2)c1 | 3.97 µM | > 200 µM | > 50.4 | –
19 | Nc1cccc(S(=O)(=O)c2ccc([N+](=O)[O-])cc2)c1C(=O)Nc1cccc(O)c1 | > 100 µM | – | – | –
20 | Nc1cccc(S(=O)(=O)c2ccc([N+](=O)[O-])cc2)c1C(=O)Nc1ccc(Cl)cc1F | 10.3 µM | > 100 µM | > 9.71 | –
21 | COc1ccc(F)cc1NC(=O)c1c(N)cccc1S(=O)(=O)c1ccc([N+](=O)[O-])cc1 | 1.93 µM | 89.6 µM | 46.4 | –
22 | COc1ccc(OCCN2CCOCC2)cc1NC(=O)c1c(N)cccc1Sc1ccc([N+](=O)[O-])cc1 | > 100 µM | – | – | –
23 | COc1cc(O)ccc1NC(=O)c1c(N)cccc1S(=O)(=O)c1ccc([N+](=O)[O-])cc1 | 5.77 µM | 54.7 µM | 9.48 | –
24 | Cc1cc(Br)ccc1NC(=O)c1c(N)cccc1S(=O)(=O)c1ccc([N+](=O)[O-])cc1 | > 100 µM | – | – | –
25 | COc1cccc(NC(=O)c2c(N)cccc2S(=O)(=O)c2ccc([N+](=O)[O-])cc2)c1 | > 100 µM | – | – | –
26 | COc1ccc(F)cc1NC(=O)c1c(N)cccc1Sc1ccc([N+](=O)[O-])cc1 | 2.12 µM | > 100 µM | > 47.2 | –
27 | COc1ccc(NC(=O)c2c(N)cccc2S(=O)(=O)c2ccc([N+](=O)[O-])cc2)c(OC)c1 | 3.58 µM | > 100 µM | > 27.9 | –
28 | COc1ccc(NC(=O)c2c(N)cccc2S(=O)(=O)c2ccc([N+](=O)[O-])cc2)cc1O | > 100 µM | – | – | –
29 | COc1ccc(NC(=O)c2c(N)cccc2S(=O)(=O)c2ccc([N+](=O)[O-])cc2)cc1OC | 15.5 µM | > 100 µM | > 6.45 | –
